Source: PubChem BioAssay
MT1-MMP act inh: blockers of MT1-MMP proenzyme processing, primary screen, HT1080 RFP-PRO-GFP cells, GFP/RFP fluorescence | hit rate 0.061% among 360,000 | Matrix metalloproteinase-14 (Homo sapiens), P50281 | AID 651647, 2012 | GFP/RFP ratio change, % at 20 µM | GFP/RFP ratio fluorescence, overnight; percent of plate control window, DMSO zero;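 active means GFP/RFP ratio change of at least 30% with cell ATP level not reduced by more than half and red fluorescence within 50% of control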
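Material – HT1080 RFP-PRO-GFP cells · Control set – DMSO wells and RFP-L50D-GFP cells · Incubation – overnight cell settling, then overnight compound exposure, 37 °C, 5% CO2 · Compound dosing – single-point 20 µM compound, 1% DMSO · Read-out – GFP/RFP fluorescence ratio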
DAGLB inhibitor: DAGLB lipase inhibitors, primary screen, biochemical, fluorescence, HTS | Diacylglycerol lipase-beta (Homo sapiens), Q8NCG7 | AID 504411, 2011 | inhibition, % at 5.17 µM | HEK293T DAGLB membrane lysate, EnzChek fluorogenic substrate | hit rate 0.059% among 340,000; in the data active means inhibition above about 34%;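 further: 0% = enzyme with vehicle and 100% = wells lacking enzyme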
TMEM16A act: TMEM16A chloride channel activators or potentiators, primary screen, cell-based, HTS. Anoctamin-1 (Mus musculus), Q8BHY3. HEK293 TMEM16A/YFP-H148Q/I152L, iodide quench fluorescence; active compounds read low. B-score at 10 µM. hit rate 0.3% among 340,000. AID 623877, 2012;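 active means fluorescence-ratio B-score plate-corrected deviation score at least 3 library SD below zero, with starting fluorescence score within 5 deviations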;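 further: channel opened by trigger with iodide after compound preincubation; score built on the fluorescence ratio of max minus min over baseline; more negative score means more quench and so TMEM16A activation or potentiation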
Target sequence (Q8BHY3 whole entry, looked up): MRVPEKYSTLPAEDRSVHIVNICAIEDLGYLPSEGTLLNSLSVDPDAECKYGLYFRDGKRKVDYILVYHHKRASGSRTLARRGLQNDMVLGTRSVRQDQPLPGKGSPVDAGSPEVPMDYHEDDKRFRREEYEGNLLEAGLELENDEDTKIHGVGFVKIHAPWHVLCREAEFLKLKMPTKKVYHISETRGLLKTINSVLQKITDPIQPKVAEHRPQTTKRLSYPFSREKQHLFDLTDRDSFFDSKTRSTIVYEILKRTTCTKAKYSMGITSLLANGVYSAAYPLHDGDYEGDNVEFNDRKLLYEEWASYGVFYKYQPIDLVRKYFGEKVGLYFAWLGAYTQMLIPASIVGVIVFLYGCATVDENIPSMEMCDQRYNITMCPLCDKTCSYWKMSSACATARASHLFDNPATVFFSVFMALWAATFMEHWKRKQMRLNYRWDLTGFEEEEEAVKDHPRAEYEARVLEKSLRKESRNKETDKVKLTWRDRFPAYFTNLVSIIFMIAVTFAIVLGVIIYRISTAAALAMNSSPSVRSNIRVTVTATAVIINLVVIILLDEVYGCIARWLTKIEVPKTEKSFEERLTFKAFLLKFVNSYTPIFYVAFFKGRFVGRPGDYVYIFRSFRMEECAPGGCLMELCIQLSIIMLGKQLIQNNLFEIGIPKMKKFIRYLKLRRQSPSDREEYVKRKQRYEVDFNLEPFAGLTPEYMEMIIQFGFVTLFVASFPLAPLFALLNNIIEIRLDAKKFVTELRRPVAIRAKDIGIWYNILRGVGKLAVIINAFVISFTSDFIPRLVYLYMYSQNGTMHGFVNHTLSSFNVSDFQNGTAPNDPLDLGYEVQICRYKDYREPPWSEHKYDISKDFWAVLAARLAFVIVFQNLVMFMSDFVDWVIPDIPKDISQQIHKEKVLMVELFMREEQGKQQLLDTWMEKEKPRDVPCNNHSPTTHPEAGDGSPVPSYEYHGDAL
TMEM16A inh: TMEM16A chloride channel inhibitors, primary screen, cell-based, HTS; HEK293 TMEM16A/YFP iodide influx fluorescence, ionomycin; normalized B-score (activity score, 25-100; higher = stronger inhibition) at 10 µM; hit rate 1.2% among 310,000;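 active means ratio plate-corrected score three or more library SD toward inhibition, starting fluorescence score within five deviations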;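 further: score derived from kinetic fluorescence span divided by baseline fluorescence per well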
* hit, by the source's call; i = inactive; . = not tested or not shown. Sampled rows, rich in hits. Any-hit rate of the full collection: about 1.3%.

SMILES	MT1-MMP act inh	DAGLB inhibitor	TMEM16A act	TMEM16A inh
Cc1ccc(NC(=O)c2ccc([N+](=O)[O-])s2)cc1S(=O)(=O)N1CCOCC1	2	1	i	.
CCCCC(CC)CN=C(N)NC(N)=NCCCCCCN=C(N)NC(N)=NCC(CC)CCCC (stereo not given)	.	9	-26*	i
COC(=O)c1cc2ccsc2n1CC(=O)Nc1ccc(N(C)C)cc1	-2	0	i	i
CC(C)(C)NC(=O)CN1CCC(O)(c2ccc3c(c2)OCO3)CC1	-2	-1	-13*	i
N#CC1=C(S)N(c2ccccc2)C2(CCCCC2)NC1=O	-2	0	-5*	i
COc1ccc(S(=O)(=O)NCc2ccc(C(=O)N3CCN(Cc4ccccc4)CC3)cc2)cc1	2	-3	i	i
COC(=O)c1ccc(NC(=O)Nc2ccc(OC)c(OC)c2)cc1	6	1	i	i
O=C(CN1C(=O)C2CC=CCC2C1=O)NC1CCCc2ccccc21 (stereo not given)	3	2	-23*	i
C/C(=N\NC(=O)COc1ccc(C(C)(C)C)cc1)c1ccc(-n2ccnc2)cc1	-2	-1	i	i
CCOC(=O)c1cnn(-c2sc(C(=O)OCC)c(C)c2C(=O)OCC)c1N	-6	5	i	100*
CCN(CC)S(=O)(=O)c1cc(NC(=O)CNc2cccc(S(=O)(=O)N3CCCC3)c2)ccc1C	4	1	i	100*
O=C(CSc1ncnc2sc3c(c12)CCCC3)c1ccco1	-1	-10	i	i
CC(=O)Oc1ccc(Cl)cc1CN(C(C)=O)C1CCCCC1	-2	-1	i	.
COc1cc(C[C@@H](C)[C@@H](C)Cc2ccc(O)c(OC)c2)ccc1O	11	0	i	.
CCOC(=O)c1c(N)sc2c(OCC)c(Br)ccc12	-1	-6	i	i
C=CCOc1ccc(CN(C)C(=O)CNC(=O)c2ccc(-c3ccccc3)cc2)cc1	6	-6	i	25*
O=C(Nc1ccc2c(c1)OCO2)C1CC(c2ccc(Cl)cc2)=NO1 (stereo not given)	11	-3	i	100*
Nc1ncc(Br)cc1S(=O)(=O)Nc1cc(C(F)(F)F)cc(C(F)(F)F)c1	5	14	-5*	100*
COc1ccc(NC(=O)CN(C)C(=O)c2cccc(S(=O)(=O)N3CCN(c4ccc(F)cc4)CC3)c2)cc1	-9	-1	i	.
CSc1nc2nc(Cl)c(Cl)nc2[nH]1	-2	0	.	.
CCOC(=O)c1cc2c(C)n(-c3ccc(C)cc3)c(C)c2ccc1=O	-12	-2	i	100*
O=C1/C(=C/c2ccccc2)CCc2ccc(Cl)nc21	2	-1	i	.
S=C(Nc1cccc(Cl)c1)Nc1ccccc1Oc1ccccc1	1	-3	i	100*
O=C(c1cc(COc2c(F)cccc2F)on1)N1CCC(c2ccccc2F)C1 (stereo not given)	-6	-10	i	i
O=[N+]([O-])c1ccc(-c2cnc(SCc3ccccc3Cl)[nH]2)cc1	0	-2	i	100*
SMILES	MT1-MMP act inh	DAGLB inhibitor	TMEM16A act	TMEM16A inh
COc1ccc(S(=O)(=O)N2CCC(O)(c3ccc(Cl)cc3)CC2)cc1OC	5	-3	i	i
CC(OC(=O)Cc1ccsc1)C(=O)Nc1ccc(C(N)=O)cc1 (stereo not given)	0	-4	i	.
CCOC(=O)N1CCN(Cc2cc(=O)oc3cc4c(cc23)CCC4)CC1	5	-3	-14*	i
Cc1nn(-c2ccccc2)c(C)c1NC(=O)COc1ccc(Br)cc1Cl	-1	-1	i	25*
Cc1ccc(NC(=O)c2ccc(-n3cncn3)c([N+](=O)[O-])c2)cc1	4	2	i	i
Cc1cccc(C)c1OCc1cc(C(=O)N2CCN(C3CCCC3)CC2)no1	-1	-1	i	i
CC(C)CCCCCCNC(=S)Nc1ccc(S(=O)(=O)N2CCOCC2)cc1	-17	-2	i	100*
CC(C)[C@@H]1Cc2[nH]n(C)c(=O)c2[C@H](c2ccc(F)cc2)O1	6	.	.	.
Cn1c(=O)[nH]c(=O)c2c1nc(NCCc1ccccc1)n2CC(O)COc1ccccc1 (stereo not given)	-2	7	-51*	i
COc1ccc(CCNC(=O)Cn2nc(C)c3c(C)n(-c4ccccc4)nc3c2=O)c(OC)c1	1	1	-7.9*	i
Cc1cc(OC(C)C(=O)NCCc2c[nH]c3ccccc23)c2c(C)cc(=O)oc2c1 (stereo not given)	3	3	-10*	i
Cc1c(N=Cc2cccs2)c(=O)n(-c2ccccc2)n1C	3	0	i	100*
Cc1onc(-c2ccccc2Cl)c1C(=O)Oc1cc(N)n(S(=O)(=O)c2ccc(F)cc2)n1	1	-1	i	25*
O=C(C[C@H]1C[C@@H]2c3cc(NS(=O)(=O)c4ccccc4)ccc3O[C@@H]2[C@H](CO)O1)N1CCOCC1	3	-1	.	.
C=CCn1c(CSCc2ccccc2)nnc1SCC(=O)N1CCN(c2ccccc2)CC1	.	1	i	i
CCc1ccc2[nH]c(=O)c(-c3ccccc3)c(O)c2c1	0	2	i	i
COc1ccc(NC(=O)N(C)C[C@@H]2OCc3cnnn3CCCC(=O)N([C@@H](C)CO)C[C@H]2C)c(OC)c1	1	0	.	.
O=C1CCC2(CCCC2)c2ccccc21	-5	-3	.	.
COc1ccc(F)cc1-c1cc(C(=O)NC2CCCCC2)[nH]n1	-3	.	.	.
Clc1ccc(COc2cccc(CNCc3ccncc3)c2)cc1	-4	1	i	100*
COc1ccc(C2C(C#N)=C(N)Oc3c2sc2nc(C)cc(C)c32)cc1 (stereo not given)	-9	-3	-7.1*	i
CC(=O)Nc1cccc(-c2csc(C(C)(NC(C)=O)c3ccccc3)n2)c1 (stereo not given)	2	.	.	.
O=C(CCCc1nc(-c2ccccc2)no1)Nc1cccnc1	7	0	i	i
CCOC(=O)[C@]12CCCC=C1N(Cc1cccc3ccccc13)C(=O)[C@H](CC(=O)N1CCN(C(=O)c3ccco3)CC1)C2	3	.	.	.
CC(C)(C)C1CCC2(CC1)C(C#N)=C(SCC(=O)Nc1ccccc1)NC(=O)C2C#N (stereo not given)	-6	0	i	100*
SMILES	MT1-MMP act inh	DAGLB inhibitor	TMEM16A act	TMEM16A inh
O=C(CCN1C(=O)/C(=C\C=C\c2ccccc2)SC1=S)Nc1ccccc1C(=O)O	5	9	i	25*
O=C1C2C3C=CC(C3)C2C(=O)N1CC1CCCO1 (stereo not given)	-3	0	i	i
Cc1cc(N2CCN(S(=O)(=O)c3ccc(Cl)cc3)CC2)c2ccccc2n1	-5	-3	i	100*
Cc1ccc(C(=O)N[C@@H](Cc2ccccc2)C(=O)N2CCC3(CC2)NCCc2[nH]cnc23)cc1C	3	-1	-50*	i
O=C(COC(=O)c1cc(S(=O)(=O)N2CCCC2)ccc1O)Nc1ccc(SC(F)F)cc1	1	-6	-26*	.
COc1ccc(N2CCN(C(=O)CSc3nc4nc(C)cc(C)n4n3)CC2)cc1	-4	1	i	.
